Data on 28 molecules can be found in ChEMBL document CHEMBL1123793, “Analysis of structure-activity relationships in renin substrate analogue inhibitory peptides” (J Med Chem, 1987).

*1 amine or outer side, *2 acyl side, *3 side chain or, on linkers, in order; H or OH if unused. Where a SMILES comes first, the peptide text is derived from it. [ ]: non-standard residue; d: D form. The star is where a group is joined. X2 = CC[C@H](C)[C@H](N*)C(=O)NC(=O)[C@@H](N)Cc1ccccc1; Sta = CC(C)C[C@H](N)[C@@H](O)CC(=O)O; X1 = CC(C)CC(N[*:1])C(O)CC(=O)[*:2]; hhPhe = N[C@@H](CCCc1ccccc1)C(=O)O; X3 = CC(=O)[C@H](CCCCN)N*; Orn = NCCC[C@H](N)C(=O)O; Nva = CCC[C@H](N)C(=O)O; For = O=C* Bounds are passed on as bounds.

For assay [1], the target named is T1, Renin (Homo sapiens, UniProt P00797).
T1 sequence (P00797 whole entry): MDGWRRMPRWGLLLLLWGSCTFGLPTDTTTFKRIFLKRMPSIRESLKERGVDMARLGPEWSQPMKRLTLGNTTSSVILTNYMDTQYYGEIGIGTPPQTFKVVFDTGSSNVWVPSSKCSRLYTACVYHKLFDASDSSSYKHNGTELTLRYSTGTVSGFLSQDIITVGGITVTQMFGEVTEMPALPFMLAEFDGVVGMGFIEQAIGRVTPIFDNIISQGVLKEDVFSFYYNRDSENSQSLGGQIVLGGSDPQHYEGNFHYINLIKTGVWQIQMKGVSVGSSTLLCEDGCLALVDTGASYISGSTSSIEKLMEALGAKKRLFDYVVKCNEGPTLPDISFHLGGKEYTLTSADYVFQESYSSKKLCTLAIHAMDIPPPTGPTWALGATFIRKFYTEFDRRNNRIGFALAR
The assay is described as follows: Inhibitory activity against human plasma renin. It counts as cell-free. Put shortly:
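Pooled human plasma from about 500 hypertensive patients, collected by renal vein catheterization into chilled EDTA, trypsin-activated. PMSF 5 mM, 8-hydroxyquinoline sulfate 3 mM and a further 5 mM EDTA were added, giving about 10 ng AI mL⁻¹ h⁻¹. Plasma at pH 7.4 with serial peptide dilutions was incubated 1 h at 37 °C against a 0 °C blank, quenched at pH 8.5, and angiotensin I was measured by RIA.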

For assay [2], the target named is T2, Renin (Rattus norvegicus, UniProt P08424).
T2 sequence (P08424 whole entry): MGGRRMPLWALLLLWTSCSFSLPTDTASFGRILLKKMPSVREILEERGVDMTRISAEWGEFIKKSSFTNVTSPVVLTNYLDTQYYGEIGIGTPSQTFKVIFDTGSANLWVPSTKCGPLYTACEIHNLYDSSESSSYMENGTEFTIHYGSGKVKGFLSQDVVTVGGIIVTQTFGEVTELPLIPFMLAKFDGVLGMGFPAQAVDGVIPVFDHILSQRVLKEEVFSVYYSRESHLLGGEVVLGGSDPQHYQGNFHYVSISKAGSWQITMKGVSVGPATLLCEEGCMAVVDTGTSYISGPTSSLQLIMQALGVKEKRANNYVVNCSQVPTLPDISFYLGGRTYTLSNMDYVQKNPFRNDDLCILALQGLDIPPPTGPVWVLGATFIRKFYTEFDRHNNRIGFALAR
The assay is described as follows: Inhibitory potency on plasma renin obtained from Sprague-Dawley rats. Format: cell-free. A digest of the protocol:
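Dog, rabbit or rat plasma was collected into 5 mM EDTA at 0 °C, spun at 4 °C, then given PMSF 5 mM and 8-hydroxyquinoline sulfate 3 mM. Plasma at pH 7.4 with serial inhibitor dilutions was incubated 1 h at 37 °C, with a 0 °C blank. The reaction was quenched at pH 8.5, and angiotensin I was measured by RIA with ¹²⁵I tracer in anti-AI-coated tubes. The ratio is species IC50 divided by human IC50.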

In turn, `CC(C)[C@H](NC(=O)[C@@H](CCCc1ccccc1)NC(=O)[C@H](Cc1c[nH]cn1)NC(=O)[C@H](Cc1ccccc1)NC(=O)[C@@H]1CCCN1C(=O)[C@H](Cc1c[nH]cn1)NC(=O)[C@@H]1CCCN1)C(=O)N[C@@H](Cc1ccc(O)cc1)C(=O)N[C@@H](CCCCN)C(N)=O` yielded a concentration for half-maximal inhibition (IC50) in assay [1] of 0.027 µM.
In the case of `CC[C@H](C)[C@H](NC(=O)CC(O)C(CC(C)C)NC(=O)[C@@H](N)Cc1ccccc1)C(=O)NC(=O)[C@@H](N)Cc1ccccc1` (stereo partly drawn), the IC50 in assay [1] was above 100 µM.
Regarding `CC[C@H](C)[C@H](NC(=O)CC(O)C(CC(C)C)NC(=O)[C@H](Cc1cnc[nH]1)NC(=O)[C@H](Cc1ccccc1)NC(=O)[C@@H]1CCCN1)C(=O)NC(=O)[C@@H](N)Cc1ccccc1` (stereo partly drawn), in assay [1], the IC50 is 0.22 µM.
Still for that read-out and setting: then `CC[C@H](C)[C@H](NC(=O)CC(O)C(CC(C)C)NC(=O)[C@H](Cc1ccccc1)NC(=O)[C@H](Cc1ccccc1)NC(=O)[C@@H]1CCCN1)C(=O)NC(=O)[C@@H](N)Cc1ccccc1` (stereo partly drawn), with 0.43 µM; and `CC(C)CC(NC(=O)[C@H](Cc1c[nH]cn1)NC(=O)[C@H](Cc1ccccc1)NC(=O)[C@@H]1CCCN1)C(O)CC(N)=O` (stereo partly drawn), with 68 µM; and `CC(C)[C@H](NC(=O)[C@H](Cc1ccccc1)NC[C@H](Cc1ccccc1)NC(=O)[C@H](Cc1cnc[nH]1)NC(=O)[C@H](Cc1ccccc1)NC(=O)[C@@H]1CCCN1C(=O)[C@H](N)Cc1cnc[nH]1)C(=O)N[C@@H](Cc1ccc(O)cc1)C(=O)O`, with 0.58 µM.
The same measure, in the same setting: under `CC[C@H](C)[C@H](NC(=O)CC(O)C(CC(C)C)NC(=O)[C@H](Cc1cnc[nH]1)NC(=O)[C@H](Cc1ccccc1)NC(=O)[C@@H]1CCCN1C(C)=O)C(=O)N[C@@H](Cc1cnc[nH]1)C(=O)N[C@@H](CCCCN)C(=O)O` (stereo partly drawn) (Ac-PFH[X1]IHK-OH) stands 0.04 µM; under `CC[C@H](C)[C@H](NC(=O)[C@H](CCCc1ccccc1)NC(=O)[C@H](Cc1cnc[nH]1)NC(=O)[C@H](Cc1ccccc1)NC(=O)[C@@H]1CCCN1C(C)=O)C(=O)N[C@@H](Cc1cnc[nH]1)C(=O)N[C@@H](CCCCN)C(C)=O` (Ac-PFH[hhPhe]IH-X3), 0.046 µM.
On the same count and under the same terms, under `CC[C@H](C)[C@H](NC(=O)CC(O)C(CC(C)C)NC(=O)[C@H](Cc1cnc[nH]1)NC(=O)[C@H](Cc1ccccc1)NC(=O)[C@@H]1CCCN1C(=O)[C@H](Cc1cnc[nH]1)NC(=O)[C@@H]1CCCN1C(C)=O)C(=O)N[C@@H](Cc1cnc[nH]1)C(=O)N[C@@H](CCCCN)C(=O)O` (stereo partly drawn) (Ac-PHPFH[X1]IHK-OH) stands 0.02 µM; under `CC(C)CC(NC(=O)[C@H](Cc1cnc[nH]1)NC(=O)[C@H](Cc1ccccc1)NC(=O)[C@@H]1CCCN1C(=O)[C@@H](N)Cc1cnc[nH]1)C(O)CC(=O)N[C@H](C(=O)N[C@@H](Cc1ccc(O)cc1)C(=O)N[C@@H](CCCCN)C(=O)O)C(C)C` (stereo partly drawn) (H-HPFH[X1]VYK-OH), 0.4 µM.
For the molecule `CC(C)[C@H](NC(=O)[C@H](CCCN)NC(=O)[C@H](Cc1c[nH]cn1)NC(=O)[C@H](Cc1ccccc1)NC(=O)[C@@H]1CCCN1)C(=O)N[C@@H](Cc1ccc(O)cc1)C(=O)N[C@@H](CCCCN)C(N)=O` (H-PFH[Orn]VYK-NH2), the 50% inhibitory concentration (IC50) in assay [1] is 100 µM.
Regarding `CC[C@H](C)[C@H](NC(=O)CC(O)C(CC(C)C)NC(=O)[C@H](Cc1c[nH]cn1)NC(=O)[C@H](Cc1ccccc1)NC(=O)[C@@H]1CCCN1)C(=O)N[C@@H](Cc1c[nH]cn1)C(=O)N[C@@H](CCCCN)C(=O)O` (stereo partly drawn) (H-PFH[X1]IHK-OH), in assay [1], the IC50 was determined as 0.9 µM.
Still for that read-out and setting: then `CC[C@H](C)[C@H](NC(=O)CC(O)C(CC(C)C)NC(=O)[C@H](Cc1ccccc1)NC(=O)[C@H](Cc1ccccc1)NC(=O)[C@@H]1CCCN1C(=O)[C@H](Cc1c[nH]cn1)NC(=O)[C@@H]1CCCN1)C(=O)NC(=O)[C@@H](N)Cc1ccccc1` (stereo partly drawn) (H-PHPFF[X1]-X2), with 0.03 µM; and `CCC[C@H](NC(=O)[C@H](Cc1c[nH]cn1)NC(=O)[C@H](Cc1ccccc1)NC(=O)[C@@H]1CCCN1C(=O)[C@H](Cc1c[nH]cn1)NC(=O)[C@@H]1CCCN1)C(=O)N[C@H](C(=O)NC(=O)[C@@H](N)Cc1ccccc1)[C@@H](C)CC` (H-PHPFH[Nva]-X2), with above 1000 µM.
In assay [1], `CC(C)C[C@H](NC(=O)[C@H](Cc1c[nH]cn1)NC(=O)[C@H](Cc1ccccc1)NC(=O)[C@@H]1CCCN1C(=O)[C@H](Cc1c[nH]cn1)NC(=O)[C@@H]1CCCN1)[C@@H](O)CC(N)=O` (H-PHPFH[Sta]-NH2) came in with an IC50 of 0.9 µM.
On to `CC[C@H](C)[C@H](NC(=O)C[C@H](O)[C@H](CC(C)C)NC(=O)[C@H](Cc1c[nH]cn1)NC(=O)[C@H](Cc1ccccc1)NC(=O)[C@@H]1CCCN1C(=O)[C@H](Cc1c[nH]cn1)NC(=O)[C@@H]1CCCN1)C(=O)N[C@@H](Cc1ccccc1)C(N)=O` (H-PHPFH[Sta]IF-NH2), for which, in assay [2], the IC50 is above 1 µM.
Take `CC[C@H](C)[C@H](NC(=O)[C@H](CCCc1ccccc1)NC(=O)[C@H](Cc1c[nH]cn1)NC(=O)[C@H](Cc1ccccc1)NC(=O)[C@@H]1CCCN1C(=O)[C@H](Cc1c[nH]cn1)NC(=O)[C@@H]1CCCN1)C(=O)N[C@@H](Cc1ccccc1)C(N)=O` (H-PHPFH[hhPhe]IF-NH2): in assay [1], the half-inhibitory concentration (IC50) was 0.03 µM.
Turning to `CC[C@H](C)[C@H](NC(=O)[C@H](CCCc1ccccc1)NC(=O)[C@H](Cc1cnc[nH]1)NC(=O)[C@H](Cc1ccccc1)NC(=O)[C@@H]1CCCN1C(=O)[C@H](Cc1cnc[nH]1)NC(=O)[C@@H]1CCCN1)C(=O)N[C@@H](Cc1cnc[nH]1)C(=O)N[C@@H](CCCCN)C(C)=O` (H-PHPFH[hhPhe]IH-X3), in assay [1], the half-inhibitory concentration (IC50) was found to be 0.03 µM.
`CC[C@H](C)[C@H](NC(=O)[C@H](CCCc1ccccc1)NC(=O)[C@H](CCCCN)NC(=O)[C@H](Cc1ccccc1)NC(=O)[C@@H]1CCCN1C(=O)[C@H](Cc1c[nH]cn1)NC(=O)[C@@H]1CCCN1)C(=O)N[C@@H](Cc1ccccc1)C(N)=O` (H-PHPFK[hhPhe]IF-NH2) yielded an IC50 in assay [1] of 3.9 µM.
`CC[C@H](C)[C@H](NC(=O)[C@H](CCCc1ccccc1)NC(=O)[C@H](Cc1c[nH]cn1)NC(=O)[C@H](Cc1cn(C=O)c2ccccc12)NC(=O)[C@@H]1CCCN1)C(=O)N[C@@H](Cc1ccccc1)C(N)=O` (H-PW(For)H[hhPhe]IF-NH2) yielded a half-maximal inhibitory concentration (IC50) in assay [1] of 0.067 µM.
Same read-out and setting: under `CC[C@H](C)[C@H](NC(=O)[C@H](CCCc1ccccc1)NC(=O)[C@H](Cc1c[nH]cn1)NC(=O)[C@H](Cc1cn(C=O)c2ccccc12)NC(=O)[C@@H]1CCCN1)C(=O)N[C@@H](Cc1cn(C=O)c2ccccc12)C(N)=O` (H-PW(For)H[hhPhe]IW(For)-NH2) stands 0.24 µM.
As for `CC[C@H](C)[C@H](NC(=O)CC(O)C(CC(C)C)NC(=O)[C@H](Cc1cnc[nH]1)NC(=O)[C@H](Cc1ccccc1)NC(=O)[C@@H]1CCCN1C(=O)[C@H](Cc1cn(C=O)c2ccccc12)NC(=O)[C@@H]1CCCN1)C(=O)N[C@@H](Cc1cn(C=O)c2ccccc12)C(N)=O` (stereo partly drawn) (H-PW(For)PFH[X1]IW(For)-NH2), the IC50 in assay [1] was 0.016 µM.
On the same count and under the same terms, then `CC[C@H](C)[C@H](NC(=O)[C@H](CCCc1ccccc1)NC(=O)[C@H](Cc1c[nH]cn1)NC(=O)[C@H](Cc1ccccc1)NC(=O)[C@@H]1CCCN1C(=O)[C@H](Cc1cn(C=O)c2ccccc12)NC(=O)[C@@H]1CCCN1)C(=O)N[C@@H](Cc1cn(C=O)c2ccccc12)C(N)=O` (H-PW(For)PFH[hhPhe]IW(For)-NH2), with 0.027 µM.
On the same count and under the same terms, then `CC[C@H](C)[C@H](NC(=O)[C@H](CCCc1ccccc1)NC(=O)[C@H](Cc1c[nH]cn1)NC(=O)[C@H](Cc1cn(C=O)c2ccccc12)NC(=O)[C@@H]1CCCN1C(=O)[C@H](Cc1cn(C=O)c2ccccc12)NC(=O)[C@@H]1CCCN1)C(=O)N[C@@H](Cc1ccccc1)C(N)=O` (H-PW(For)PW(For)H[hhPhe]IF-NH2), with 0.03 µM; and `CC[C@H](C)[C@H](NC(=O)[C@H](CCCc1ccccc1)NC(=O)[C@H](Cc1c[nH]cn1)NC(=O)[C@H](Cc1cn(C=O)c2ccccc12)NC(=O)[C@@H]1CCCN1C(=O)[C@H](Cc1cn(C=O)c2ccccc12)NC(=O)[C@@H]1CCCN1)C(=O)N[C@@H](Cc1cn(C=O)c2ccccc12)C(N)=O` (H-PW(For)PW(For)H[hhPhe]IW(For)-NH2), with 0.049 µM.
For H-PFHFFVYK-NH2, the IC50 in assay [1] came to 100 µM.
In assay [1], H-PHPFHFFFVYK-OH [RIP] came in with a concentration for half-maximal inhibition (IC50) of 5.2 µM.
The same measure, in the same setting: then H-PHPFRFFVYK-OH, with 200 µM.

Broadly, the IC50 is the point on the concentration scale where inhibition reaches its midpoint. High values mean weaker potency in that assay, low ones greater potency in that assay.
